Values after ≈ are worked out from the molar mass of the structure shown.
Assays:
Type in all cases: functional
Spodoptera litura [1] = assay: Larvicidal activity against Spodoptera litura fed on compound-treated castor leaf assessed as mortality after 96 hr relative to control
Summary of the method: (§1)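 Larvae were fed 24 h on leaf discs treated with compound at several concentrations, then kept on untreated fresh leaves. Diet was replaced every 24 h, and larval mortality was scored 96 h after treatment.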

Spodoptera litura [2] = assay: Antifeedant activity against pre-starved fourth-instar larva of Spodoptera litura fed on compound-treated castor leaf assessed as antifeedant index at 250 ppm after 24 hr by leaf disc no choice method
Spodoptera litura [3] = assay: Antifeedant activity against pre-starved fourth instar larva of Spodoptera litura fed on compound-treated castor leaf assessed as antifeedant index at 125 ppm after 24 hr by leaf disc no choice method
Helicoverpa armigera [4] = assay: Antifeedant activity against pre-starved fourth-instar larva of Helicoverpa armigera fed on compound-treated cotton leaf assessed as antifeedant index at 500 ppm after 24 hr by leaf disk no choice method
Helicoverpa armigera [5] = assay: Antifeedant activity against pre-starved fourth-instar larva of Helicoverpa armigera fed on compound-treated cotton leaf assessed as antifeedant index at 1000 ppm after 24 hr by leaf disk no choice method
Helicoverpa armigera [6] = assay: Larvicidal activity against Helicoverpa armigera fed on compound-treated cotton leaf assessed as mortality at 1000 ppm after 96 hr relative to control; summary of the method: as §1
Helicoverpa armigera [7] = assay: Larvicidal activity against Helicoverpa armigera fed on compound-treated cotton leaf assessed as mortality at 125 ppm after 96 hr relative to control; summary of the method: as §1
Spodoptera litura [8] = assay: Larvicidal activity against Spodoptera litura fed on compound-treated castor leaf assessed as mortality at 125 ppm after 96 hr relative to control; summary of the method: as §1
Helicoverpa armigera [9] = assay: Larvicidal activity against Helicoverpa armigera fed on compound-treated cotton leaf assessed as mortality at 500 ppm after 96 hr relative to control; summary of the method: as §1
Helicoverpa armigera [10] = assay: Antifeedant activity against pre-starved fourth-instar larva of Helicoverpa armigera fed on compound-treated cotton leaf assessed as antifeedant index at 250 ppm after 24 hr by leaf disk no choice method
Spodoptera litura [11] = assay: Larvicidal activity against Spodoptera litura fed on compound-treated castor leaf assessed as mortality at 250 ppm after 96 hr relative to control; summary of the method: as §1
Spodoptera litura [12] = assay: Larvicidal activity against Spodoptera litura fed on compound-treated castor leaf assessed as mortality at 500 ppm after 96 hr relative to control; summary of the method: as §1
Spodoptera litura [13] = assay: Antifeedant activity against pre-starved fourth-instar larva of Spodoptera litura fed on compound-treated castor leaf assessed as antifeedant index at 500 ppm after 24 hr by leaf disc no choice method
Helicoverpa armigera [14] = assay: Larvicidal activity against Helicoverpa armigera fed on compound-treated cotton leaf assessed as mortality at 250 ppm after 96 hr relative to control; summary of the method: as §1
Spodoptera litura [15] = assay: Antifeedant activity against pre-starved fourth-instar larva of Spodoptera litura fed on compound-treated castor leaf assessed as antifeedant index at 1000 ppm after 24 hr by leaf disc no choice method
Helicoverpa armigera [16] = assay: Larvicidal activity against Helicoverpa armigera fed on compound-treated cotton leaf assessed as mortality after 96 hr relative to control; summary of the method: as §1
Spodoptera litura [17] = assay: Larvicidal activity against Spodoptera litura fed on compound-treated castor leaf assessed as mortality at 1000 ppm after 96 hr relative to control; summary of the method: as §1
Helicoverpa armigera [18] = assay: Antifeedant activity against pre-starved fourth-instar larva of Helicoverpa armigera fed on compound-treated cotton leaf assessed as antifeedant index at 125 ppm after 24 hr by leaf disk no choice method

Row | SMILES | LC50 (Spodoptera litura [1]) | AFI (Spodoptera litura [2]) | AFI (Spodoptera litura [3]) | AFI (Helicoverpa armigera [4]) | AFI (Helicoverpa armigera [5]) | mortality at 1000 ppm (Helicoverpa armigera [6]) | mortality at 125 ppm (Helicoverpa armigera [7]) | mortality at 125 ppm (Spodoptera litura [8]) | mortality at 500 ppm (Helicoverpa armigera [9]) | AFI (Helicoverpa armigera [10]) | mortality at 250 ppm (Spodoptera litura [11]) | mortality at 500 ppm (Spodoptera litura [12]) | AFI (Spodoptera litura [13]) | mortality at 250 ppm (Helicoverpa armigera [14]) | AFI (Spodoptera litura [15]) | LC50 (Helicoverpa armigera [16]) | mortality at 1000 ppm (Spodoptera litura [17]) | AFI (Helicoverpa armigera [18])
1 | C/C=C(\C)C(=O)O[C@H]1C[C@@H](OC(C)=O)[C@@]2(C(=O)OC)CO[C@H]3[C@@H](O)[C@@](C)([C@]45O[C@@]4(C)[C@@H]4C[C@H]5O[C@@H]5OC=C[C@@]54O)[C@H]4[C@]1(CO[C@]4(O)C(=O)OC)[C@@H]32 [AZADIRACHTIN A] | 128 µg/mL (≈ 177 µM) | 70.08% | 60.12% | 75.88% | 86.47% | 100% | 38.8% | 52.5% | 95% | 64.13% | 73.8% | 100% | 78.66% | 61.2% | 88.02% | 186 µg/mL (≈ 258 µM) | 100% | 53.5%
2 | O=C(O)c1cc(O)c2c(c1)C(=O)c1cccc(O)c1C2=O [RHEIN] | 1190 µg/mL (≈ 4200 µM) | 33.05% | 27.28% | 59.98% | 76.13% | 67.5% | 22.5% | 0% | 50% | 55.06% | 15% | 21.2% | 40.85% | 32.5% | 56.79% | 606 µg/mL (≈ 2130 µM) | 36.2% | 47.82%
